Results: ChEMBL document CHEMBL1125553, “Bioisosteric replacement of the alpha-amino carboxylic acid functionality in 2-amino-5-phosphonopentanoic acid yields unique 3,4-diamino-3-cyclobutene-1,2-dione containing NMDA antagonists” (J Med Chem, 1992)
Each block holds one compound with its values, some of them ahead of it.

Tests used:
[1] = target: T1, Glutamate receptor ionotropic, AMPA (Rattus norvegicus, UniProt P19490+P19491+P19492+P19493); test: Compound was tested or its affinity against AMPA receptor in rats
[2] = target: Glutamate receptor ionotropic, kainate; test: Compound was tested or its affinity against ionotropic glutamate receptor ionotropic kainate in rats
Glutamate NMDA receptor [3] = test: Inhibition of [3H]CPP binding to rat N-methyl-D-aspartate glutamate receptor; assay type: protein-complex assay
Procedure, shortened: (§1)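 Rat brain crude synaptic membranes treated with 0.04% Triton X-100 and stored frozen at -70 °C. Before use they were thawed, washed once in Tris HCl buffer and resuspended at 0.3–0.5 mg protein/mL (Lowry). NMDA receptor affinity was measured as displacement of [3H]CPP binding to these membranes.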

[4] = target: T1, Glutamate receptor ionotropic, AMPA; test: The compound was tested for its affinity against AMPA receptor in rats
[5] = target: T2, Glutamate NMDA receptor (Rattus norvegicus) (UniProt P35439+Q00959+Q00960+Q00961+Q62645+Q8VHN2+Q9R1M7); test: The compound was tested for the inhibition of N-methyl-D-aspartate glutamate receptor in rats using [3H]-CPP as uM; settings: concentration not given here
Procedure, shortened: (§2)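 Rat brain crude synaptic membranes, Triton X-100 treated, frozen at -70 °C, thawed, washed once, resuspended in Tris HCl buffer at 0.3–0.5 mg protein/mL (Lowry). NMDA receptor affinity measured by displacement of [3H]CPP binding.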

[6] = target: T2, Glutamate NMDA receptor (Rattus norvegicus); test: The compound was tested for the inhibition of N-methyl-D-aspartate glutamate receptor in rats using [3H]CPP as uM; settings: concentration not given here; procedure, shortened: as §2
Mus musculus [7] = species: Mus musculus; test: (§3) Effective dose against NMDA-induced lethality in male Swiss-albino mice; assay type: functional
Mus musculus [8] = species: Mus musculus; test: as §3; assay type: ADME, organism-based; settings: in vivo
Glutamate NMDA receptor [9] = test: The compound was tested for its affinity against N-methyl-D-aspartate glutamate receptor in rats using [3H]CPP as radioligand; procedure, shortened: as §1
Rattus norvegicus = species: Rattus norvegicus; test: Ability to displace [3H]TCP from rat brain; assay type: functional
Mus musculus [10] = species: Mus musculus; test: Effective dose against NMDA-induced lethality in male Swiss-albino mice was determined at a concentration of 50 uM; assay type: organism-based; settings: in vivo
[11] = target: T2, Glutamate NMDA receptor (Rattus norvegicus); test: The compound was tested for its affinity against N-methyl-D-aspartate glutamate receptor in rats using [3H]CPP as uM; settings: concentration not given here; procedure, shortened: as §2
Glutamate NMDA receptor [12] = test: Compound tested for affinity towards N-methyl-D-aspartate glutamate receptor by measuring their ability to displace [3H]TCP from rat brain

IC50 [1]: > 100 µM | IC50 [2]: > 100 µM | IC50 (Glutamate NMDA receptor [3]): 10 µM
Structure (SMILES): C=CCN(CC(=O)O)c1c(N)c(=O)c1=O

IC50 [4]: > 100 µM | IC50 [2]: > 100 µM | inhibition [5]: 50%
Structure (SMILES): Nc1c(N(CC(=O)O)Cc2ccccc2)c(=O)c1=O

IC50 [4]: > 100 µM | IC50 [2]: > 100 µM | inhibition [6]: 46%
Structure (SMILES): C=C(C)CN(CC(=O)O)c1c(N)c(=O)c1=O

Structure (SMILES): NC(CCCCCP(=O)(O)O)C(=O)O (stereo not drawn) [AP-7]
ED50 (Mus musculus [7]): 38 mg/kg | IC50 (Glutamate NMDA receptor [3]): 0.39 µM

IC50 [4]: > 100 µM | IC50 [2]: > 100 µM | IC50 (Glutamate NMDA receptor [3]): 5.2 µM
Structure (SMILES): Nc1c(NCCn2oc(=O)[nH]c2=O)c(=O)c1=O

IC50 (Glutamate NMDA receptor [3]): 20 µM
Structure (SMILES): C/N=c1\c(O)c(O)\c1=N/CCC(=O)O

Structure (SMILES): Nc1c(NCCP(=O)(O)O)c(=O)c1=O
ED50 (Mus musculus [8]): 29 mg/kg | IC50 (Glutamate NMDA receptor [9]): 0.47 µM

IC50 (Glutamate NMDA receptor [3]): 190 µM
Structure (SMILES): CCOC(=O)C/N=c1\c(O)c(O)c1=N

Structure (SMILES): Nc1c(NCCCP(=O)(O)O)c(=O)c1=O
ED50 (Mus musculus [8]): > 100 mg/kg | IC50 (Glutamate NMDA receptor [9]): 2.6 µM

Structure (SMILES): Nc1c(NCP(=O)(O)O)c(=O)c1=O
ED50 (Mus musculus [8]): > 100 mg/kg | IC50 (Glutamate NMDA receptor [9]): > 10 µM

Structure (SMILES): N[C@@H](Cn1oc(=O)[nH]c1=O)C(=O)O [QUISQUALATE]
IC50 (Glutamate NMDA receptor [3]): > 100 µM

IC50 (Glutamate NMDA receptor [3]): > 10 µM
Structure (SMILES): NS(=O)(=O)c1cccc2c1c([N+](=O)[O-])cc1nc(O)c(O)nc12 [NBQX]

IC50 (Glutamate NMDA receptor [3]): > 100 µM
Structure (SMILES): O=C(O)CCNc1c(O)c(=O)/c1=N\Cc1ccccc1

IC50 (Rattus norvegicus): 941 µM
Structure (SMILES): Nc1c(NCCC(=O)O)c(=O)c1=O

IC50 [4]: > 100 µM | IC50 [2]: > 100 µM
Structure (SMILES): Nc1c(NCC(=O)O)c(=O)c1=O

Structure (SMILES): CN(CCP(=O)(O)O)c1c(N)c(=O)c1=O
Inhibition (Mus musculus [10]): 50% | IC50 (Glutamate NMDA receptor [9]): 1 µM

Structure (SMILES): Nc1c(NCCCCP(=O)(O)O)c(=O)c1=O
ED50 (Mus musculus [8]): > 30 mg/kg | inhibition [11]: 68%

IC50 (Glutamate NMDA receptor [12]): 45 µM
Structure (SMILES): O=C(O)C1CN(CCCP(=O)(O)O)CCN1 (stereo not drawn)
